Values joined by “and” are separate entries in the source; they are usually repeats but may differ in a detail not shown here. Identical values can stand only once.
Each compound was assayed on HEK-293T (assay: Multiplex assay against HEK293T). Settings: human, 12 h, 1 µM, compound concentration 1 uM.
Assay type: toxicity, cell-based
Method in brief: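 Hoechst33342, BioTracker Green Microtubule Cytoskeleton Dye, MitoTracker Red and Annexin V Alexa Fluor 680 were added to live cells at seeding, and imaging on a CQ1 microscope at 37°C and 5% CO2 followed compound addition. Gating by CellPathfinder machine learning separated cells into Hoechst high-intensity objects or normal cells, then normal cells into healthy, pyknosed or fragmented nuclei, then pyknosed cells into mitotic or apoptotic. Per cents of healthy-nucleus cells are reported for the tubulin, mitochondrial-mass and membrane-permeability phenotypes.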

| SMILES | Population Apoptotic (%) | Population Fragmented Nuclei (%) | Population Healthy Nuclei (%) | Population Hoechst High Intensity Objects (%) | Population Membrane Permeable-Phenotype (%) | Population Mitochondria Different-Phenotype (%) | Population Mitotic Cells (%) | Population Normal (%) | Population Pyknosed Nuclei (%) | Population Tubulin-Different-Phenotype (%) |
| --- | --- | --- | --- | --- | --- | --- | --- | --- | --- | --- |
| CC(C)C[C@H](CO)Nc1nc(S[C@@H](C)c2ccccc2)nc2nc(N)sc12 [AZD-8797] | 39% and 46% | 2% and 8% | 81% and 72% | 4% and 7% | 0 | 44% and 57% | 60% and 53% | 95% and 92% | 15% and 18% | 27% and 22% |
| COc1cc2nc(N3CCN(C(=O)c4ccco4)CC3)nc(N)c2cc1OC.Cl [PRAZOSIN HYDROCHLORIDE] | 32% and 56% | 10% and 6% | 77% | 6% | 0 | 35% and 66% | 67% and 43% | 93% | 11% and 16% | 23% and 22% |
| O=C(O)CCC/C=C\CC1C(O)CC(O)C1/C=C/C(O)COc1cccc(Cl)c1 (stereo not drawn) [CLOPROSTENOL] | 31% and 40% | 7% and 6% | 81% and 80% | 9% and 7% | 0 | 44% and 56% | 68% and 59% | 90% and 92% | 10% and 13% | 35% and 23% |

Same assay, conditions: human, 12 h, 1 µM, compound concentration 1 uM

| SMILES | Total Cell Count |
| --- | --- |
| CC(C)C[C@H](CO)Nc1nc(S[C@@H](C)c2ccccc2)nc2nc(N)sc12 [AZD-8797] | 326 and 356 |
| COc1cc2nc(N3CCN(C(=O)c4ccco4)CC3)nc(N)c2cc1OC.Cl [PRAZOSIN HYDROCHLORIDE] | 448 and 290 |
| O=C(O)CCC/C=C\CC1C(O)CC(O)C1/C=C/C(O)COc1cccc(Cl)c1 (stereo not drawn) [CLOPROSTENOL] | 458 and 341 |

Same assay, conditions: human, 12 h, 10 µM, compound concentration 10 uM

| SMILES | Population Apoptotic (%) | Population Fragmented Nuclei (%) | Population Healthy Nuclei (%) | Population Hoechst High Intensity Objects (%) | Population Membrane Permeable-Phenotype (%) | Population Mitochondria Different-Phenotype (%) | Population Mitotic Cells (%) | Population Normal (%) | Population Pyknosed Nuclei (%) | Population Tubulin-Different-Phenotype (%) |
| --- | --- | --- | --- | --- | --- | --- | --- | --- | --- | --- |
| CC(C)C[C@H](CO)Nc1nc(S[C@@H](C)c2ccccc2)nc2nc(N)sc12 [AZD-8797] | 65% and 67% | 9% and 6% | 71% and 75% | 10% | 0 | 70% and 75% | 34% and 32% | 89% | 18% | 56% and 39% |
| COc1cc2nc(N3CCN(C(=O)c4ccco4)CC3)nc(N)c2cc1OC.Cl [PRAZOSIN HYDROCHLORIDE] | 38% and 55% | 9% and 5% | 75% and 77% | 10% and 9% | 0 | 62% and 61% | 61% and 44% | 89% and 90% | 14% and 16% | 45% and 25% |
| O=C(O)CCC/C=C\CC1C(O)CC(O)C1/C=C/C(O)COc1cccc(Cl)c1 (stereo not drawn) [CLOPROSTENOL] | 45% and 51% | 7% and 8% | 77% | 6% and 13% | 0 | 63% and 68% | 54% and 48% | 93% and 86% | 14% | 41% and 37% |

Same assay, conditions: human, 12 h, 10 µM, compound concentration 10 uM

| SMILES | Total Cell Count |
| --- | --- |
| CC(C)C[C@H](CO)Nc1nc(S[C@@H](C)c2ccccc2)nc2nc(N)sc12 [AZD-8797] | 279 and 345 |
| COc1cc2nc(N3CCN(C(=O)c4ccco4)CC3)nc(N)c2cc1OC.Cl [PRAZOSIN HYDROCHLORIDE] | 348 and 404 |
| O=C(O)CCC/C=C\CC1C(O)CC(O)C1/C=C/C(O)COc1cccc(Cl)c1 (stereo not drawn) [CLOPROSTENOL] | 395 and 357 |

Same assay, conditions: human, 24 h, 1 µM, compound concentration 1 uM

| SMILES | Population Apoptotic (%) | Population Fragmented Nuclei (%) | Population Healthy Nuclei (%) | Population Hoechst High Intensity Objects (%) | Population Membrane Permeable-Phenotype (%) | Population Mitochondria Different-Phenotype (%) | Population Mitotic Cells (%) | Population Normal (%) | Population Pyknosed Nuclei (%) | Population Tubulin-Different-Phenotype (%) |
| --- | --- | --- | --- | --- | --- | --- | --- | --- | --- | --- |
| CC(C)C[C@H](CO)Nc1nc(S[C@@H](C)c2ccccc2)nc2nc(N)sc12 [AZD-8797] | 37% and 45% | 7% | 76% and 81% | 3% and 5% | 0% | 25% and 42% | 62% and 54% | 97% and 94% | 15% and 11% | 16% and 14% |
| COc1cc2nc(N3CCN(C(=O)c4ccco4)CC3)nc(N)c2cc1OC.Cl [PRAZOSIN HYDROCHLORIDE] | 38% and 51% | 9% | 82% and 80% | 3% and 5% | 0% | 25% and 45% | 61% and 48% | 96% and 94% | 7% and 10% | 10% and 16% |
| O=C(O)CCC/C=C\CC1C(O)CC(O)C1/C=C/C(O)COc1cccc(Cl)c1 (stereo not drawn) [CLOPROSTENOL] | 22% and 34% | 11% and 7% | 76% and 83% | 7% and 5% | 1% and 0% | 25% and 37% | 77% and 65% | 92% and 94% | 11% and 9% | 28% and 16% |

Same assay, conditions: human, 24 h, 1 µM, compound concentration 1 uM

| SMILES | Total Cell Count |
| --- | --- |
| CC(C)C[C@H](CO)Nc1nc(S[C@@H](C)c2ccccc2)nc2nc(N)sc12 [AZD-8797] | 400 and 421 |
| COc1cc2nc(N3CCN(C(=O)c4ccco4)CC3)nc(N)c2cc1OC.Cl [PRAZOSIN HYDROCHLORIDE] | 660 and 364 |
| O=C(O)CCC/C=C\CC1C(O)CC(O)C1/C=C/C(O)COc1cccc(Cl)c1 (stereo not drawn) [CLOPROSTENOL] | 612 and 477 |

Same assay, conditions: human, 24 h, 10 µM, compound concentration 10 uM

| SMILES | Population Apoptotic (%) | Population Fragmented Nuclei (%) | Population Healthy Nuclei (%) | Population Hoechst High Intensity Objects (%) | Population Membrane Permeable-Phenotype (%) | Population Mitochondria Different-Phenotype (%) | Population Mitotic Cells (%) | Population Normal (%) | Population Pyknosed Nuclei (%) | Population Tubulin-Different-Phenotype (%) |
| --- | --- | --- | --- | --- | --- | --- | --- | --- | --- | --- |
| CC(C)C[C@H](CO)Nc1nc(S[C@@H](C)c2ccccc2)nc2nc(N)sc12 [AZD-8797] | 54% and 51% | 8% and 9% | 73% and 77% | 9% and 8% | 0% | 64% and 71% | 45% and 48% | 90% and 91% | 17% and 12% | 39% and 36% |
| COc1cc2nc(N3CCN(C(=O)c4ccco4)CC3)nc(N)c2cc1OC.Cl [PRAZOSIN HYDROCHLORIDE] | 50% and 54% | 12% and 11% | 77% and 78% | 5% | 0% and 1% | 40% and 42% | 50% and 45% | 94% | 9% and 10% | 32% and 20% |
| O=C(O)CCC/C=C\CC1C(O)CC(O)C1/C=C/C(O)COc1cccc(Cl)c1 (stereo not drawn) [CLOPROSTENOL] | 46% | 10% and 12% | 78% | 7% and 11% | 0% | 46% and 55% | 54% and 53% | 92% and 88% | 10% and 9% | 35% and 31% |

Same assay, conditions: human, 24 h, 10 µM, compound concentration 10 uM

| SMILES | Total Cell Count |
| --- | --- |
| CC(C)C[C@H](CO)Nc1nc(S[C@@H](C)c2ccccc2)nc2nc(N)sc12 [AZD-8797] | 346 and 393 |
| COc1cc2nc(N3CCN(C(=O)c4ccco4)CC3)nc(N)c2cc1OC.Cl [PRAZOSIN HYDROCHLORIDE] | 463 and 534 |
| O=C(O)CCC/C=C\CC1C(O)CC(O)C1/C=C/C(O)COc1cccc(Cl)c1 (stereo not drawn) [CLOPROSTENOL] | 490 and 483 |

Same assay, conditions: human, 48 h, 1 µM, compound concentration 1 uM

| SMILES | Population Apoptotic (%) | Population Fragmented Nuclei (%) | Population Healthy Nuclei (%) | Population Hoechst High Intensity Objects (%) | Population Membrane Permeable-Phenotype (%) | Population Mitochondria Different-Phenotype (%) | Population Mitotic Cells (%) | Population Normal (%) | Population Pyknosed Nuclei (%) | Population Tubulin-Different-Phenotype (%) |
| --- | --- | --- | --- | --- | --- | --- | --- | --- | --- | --- |
| CC(C)C[C@H](CO)Nc1nc(S[C@@H](C)c2ccccc2)nc2nc(N)sc12 [AZD-8797] | 43% and 24% | 15% and 12% | 78% and 79% | 1% and 3% | 0% and 1% | 16% and 24% | 56% and 75% | 98% and 96% | 6% and 8% | 10% and 13% |
| COc1cc2nc(N3CCN(C(=O)c4ccco4)CC3)nc(N)c2cc1OC.Cl [PRAZOSIN HYDROCHLORIDE] | 36% and 38% | 17% and 16% | 76% | 1% and 2% | 1% and 0% | 16% and 23% | 63% and 61% | 98% and 97% | 5% and 6% | 8% and 9% |
| O=C(O)CCC/C=C\CC1C(O)CC(O)C1/C=C/C(O)COc1cccc(Cl)c1 (stereo not drawn) [CLOPROSTENOL] | 20% and 28% | 15% and 13% | 77% and 81% | 4% and 5% | 1% | 15% and 20% | 79% and 71% | 95% and 94% | 6% and 5% | 15% and 11% |

Same assay, conditions: human, 48 h, 1 µM, compound concentration 1 uM

| SMILES | Total Cell Count |
| --- | --- |
| CC(C)C[C@H](CO)Nc1nc(S[C@@H](C)c2ccccc2)nc2nc(N)sc12 [AZD-8797] | 663 and 681 |
| COc1cc2nc(N3CCN(C(=O)c4ccco4)CC3)nc(N)c2cc1OC.Cl [PRAZOSIN HYDROCHLORIDE] | 1114 and 636 |
| O=C(O)CCC/C=C\CC1C(O)CC(O)C1/C=C/C(O)COc1cccc(Cl)c1 (stereo not drawn) [CLOPROSTENOL] | 956 and 703 |

Same assay, conditions: human, 48 h, 10 µM, compound concentration 10 uM

| SMILES | Population Apoptotic (%) | Population Fragmented Nuclei (%) | Population Healthy Nuclei (%) | Population Hoechst High Intensity Objects (%) | Population Membrane Permeable-Phenotype (%) | Population Mitochondria Different-Phenotype (%) | Population Mitotic Cells (%) | Population Normal (%) | Population Pyknosed Nuclei (%) | Population Tubulin-Different-Phenotype (%) |
| --- | --- | --- | --- | --- | --- | --- | --- | --- | --- | --- |
| CC(C)C[C@H](CO)Nc1nc(S[C@@H](C)c2ccccc2)nc2nc(N)sc12 [AZD-8797] | 60% and 52% | 16% and 15% | 72% and 75% | 7% and 6% | 0% | 57% and 52% | 39% and 47% | 92% and 93% | 11% and 8% | 28% and 21% |
| COc1cc2nc(N3CCN(C(=O)c4ccco4)CC3)nc(N)c2cc1OC.Cl [PRAZOSIN HYDROCHLORIDE] | 33% and 23% | 17% and 14% | 75% and 78% | 4% | 2% and 1% | 32% and 21% | 66% and 76% | 95% | 7% | 17% and 11% |
| O=C(O)CCC/C=C\CC1C(O)CC(O)C1/C=C/C(O)COc1cccc(Cl)c1 (stereo not drawn) [CLOPROSTENOL] | 33% and 25% | 16% and 18% | 76% and 75% | 7% and 6% | 0% and 1% | 32% and 25% | 66% and 74% | 92% and 93% | 6% and 5% | 18% |

Same assay, conditions: human, 48 h, 10 µM, compound concentration 10 uM

| SMILES | Total Cell Count |
| --- | --- |
| CC(C)C[C@H](CO)Nc1nc(S[C@@H](C)c2ccccc2)nc2nc(N)sc12 [AZD-8797] | 416 and 530 |
| COc1cc2nc(N3CCN(C(=O)c4ccco4)CC3)nc(N)c2cc1OC.Cl [PRAZOSIN HYDROCHLORIDE] | 693 and 778 |
| O=C(O)CCC/C=C\CC1C(O)CC(O)C1/C=C/C(O)COc1cccc(Cl)c1 (stereo not drawn) [CLOPROSTENOL] | 659 and 731 |

— ChEMBL document CHEMBL5724801, “EUbOPEN Chemogenomics Library - Multiplex” (2024)
